ChEMBL document CHEMBL1158390, “Photo-inducible cytotoxic and clastogenic activities of 3,6-di-substituted acridines obtained by acylation of proflavine” (Eur J Med Chem, 2009)
Calls of active or inactive are those of the source. No cut-off for these calls is given here.

Key:
CHO [1] = assay: Phototoxicity in transformed CHO cells after 24 hrs incubation in dark by WST1 assay; assay type: functional, cell-based; settings: Cricetulus griseus, light or radiation study
Summary of the method: (§1)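 CHO cells (50,000/well, McCoy's 5A with 10% FCS) grown 24 h, then dosed with a concentration range in duplicate (DMSO under 0.5% final). Either kept dark or irradiated at once (4.5 J/cm²: 0.36 UVA plus 4.14 visible, 750 W m⁻²), then 24 h at 37 °C. After PBS washes, 20 min with WST1 and absorbance read at 450 nm. IC50 is the 50% drop versus control.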

CHO-K1 [2] = assay: Clastogenic activity in CHOK1 cells assessed as lowest drug concentration required to increase number of micronucleated cells after 3 hrs of UV irradiation by micronucleus assay; assay type: functional
Summary of the method: (§2)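 CHO-K1 cells (50,000, chamber slides) grown 24 h, then dosed with a concentration range in duplicate, either kept dark or irradiated at once (4.5 J/cm², 1 min, 320–800 nm, 750 W m⁻², samples held at 4 °C). Exposure 3 h at 37 °C, then 5 μg/mL cytochalasin B for 24 h. Methanol fixation, Giemsa staining, 2000 binucleated cells per concentration scored at doses giving under 50% toxicity. χ² test against control. MCC is the lowest concentration giving a significant increase.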

CHO-K1 [3] = assay: Clastogenic activity in CHOK1 cells assessed as lowest drug concentration required to increase number of micronucleated cells after 3 hrs incubation in dark by micronucleus assay; assay type: functional; summary of the method: as §2
[4] = Phototoxicity in normal human keratinocytes after 24 hrs incubation in dark by WST1 assay; assay type: cell-based; settings: Keratinocyte, light or radiation study
[5] = Phototoxicity in normal human keratinocytes after 24 hrs of UV irradiation by WST1 assay; assay type: cell-based; settings: Keratinocyte, light or radiation study
CHO [6] = assay: Phototoxicity in transformed CHO cells after 24 hrs of UV irradiation by WST1 assay; assay type: functional, cell-based; settings: Cricetulus griseus, light or radiation study; summary of the method: as §1
CHO [7] = assay: Ratio of IC50 for transformed CHO cells incubated in dark to IC50 for transformed CHO cells incubated under UV irradiation; assay type: functional, Cricetulus griseus
[8] = Ratio of IC50 for normal human keratinocytes incubated in dark to IC50 for normal human keratinocytes incubated under UV irradiation; assay type: cell-based, Keratinocyte; settings: read-out: Ratio IC50
CHO-K1 [9] = assay: Clastogenic activity in CHOK1 cells assessed as induction of chromosomal mutation and misaggregation at 0.15 uM after 3 hrs of 4.5 J/cm'2 UV irradiation by micronucleus assay in presence of protective antioxidant mannitol treated 2 hrs before compound addition; assay type: functional, cell-based; settings: Cricetulus griseus
Summary of the method: (§3)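 CHO-K1 cells (50,000, chamber slides, McCoy's 5A with 10% FCS) grown 24 h, then given 2 mM mannitol for 2 h at 37 °C. Then either dark treatment or irradiation at 4.5 J/cm² (UVA-visible 320–800 nm, 750 W m⁻²). Exposure 3 h at 37 °C, then 5 μg/mL cytochalasin B for 24 h. Giemsa staining; binucleated cells scored for micronuclei at 1000×.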

CHO-K1 [10] = assay: Clastogenic activity in CHOK1 cells assessed as induction of chromosomal mutation and misaggregation at 15 uM incubated in dark for 3 hrs by micronucleus assay in presence of protective antioxidant mannitol treated 2 hrs before compound addition; assay type: functional, cell-based; settings: Cricetulus griseus; summary of the method: as §3

| Compound | IC50 (CHO [1]) [µM] | Activity (CHO-K1 [2]; Cricetulus griseus) | Activity (CHO-K1 [3]; Cricetulus griseus) | IC50 [4] [µM] | IC50 [5] [µM] | IC50 (CHO [6]) [nM] | Ratio IC50 (CHO [7]) | selectivity ratio [8] | Activity (CHO-K1 [2]) [µM] | Activity (CHO-K1 [3]) [µM] | Activity (CHO-K1 [9]) | Activity (CHO-K1 [10]) |
| --- | --- | --- | --- | --- | --- | --- | --- | --- | --- | --- | --- | --- |
| O=C(Nc1ccc2cc3ccc(NC(=O)c4ccccc4)cc3nc2c1)c1ccccc1 | 23.8 | inactive | inactive | > 50 | 0.33 | 260 | 90 | 100 |  |  |  |  |
| Nc1ccc2cc3ccc(N)cc3nc2c1 [PROFLAVINE] | 1.1 |  |  | > 50 | > 50 | 520 |  |  | 0.004 | 0.005 |  |  |
| O=C(Nc1ccc2cc3ccc(NC(=O)c4cc(C(F)(F)F)cc(C(F)(F)F)c4)cc3nc2c1)c1cc(C(F)(F)F)cc(C(F)(F)F)c1 | > 50 | inactive | inactive | > 50 | > 50 | > 50000 |  |  |  |  |  |  |
| CC(C)(C)OC(=O)Nc1ccc2cc3ccc(NC(=O)OC(C)(C)C)cc3nc2c1 | 6.1 | inactive | inactive | > 50 | 0.14 | 120 |  | 100 |  |  |  |  |
| Nc1ccc(C(=O)Nc2ccc3cc4ccc(NC(=O)c5ccc(N)cc5)cc4nc3c2)cc1 | > 50 |  | inactive | > 50 | > 50 | > 50000 |  |  | 0.13 |  |  |  |
| COc1ccc(C(=O)Nc2ccc3cc4ccc(NC(=O)c5ccc(OC)cc5)cc4nc3c2)cc1 | 45.2 | inactive | inactive | > 50 | > 50 | 43400 |  |  |  |  |  |  |
| N#Cc1ccc(C(=O)Nc2ccc3cc4ccc(NC(=O)c5ccc(C#N)cc5)cc4nc3c2)cc1 | > 50 |  | inactive | > 50 | 33.5 | 3460 |  |  | 0.06 |  |  |  |
| CC(=O)Nc1ccc2cc3ccc(NC(C)=O)cc3nc2c1 | > 50 |  |  | > 50 | 41.2 | 37200 |  |  | 0.24 | 11.01 |  |  |
| O=C(Nc1ccc2cc3ccc(NC(=O)c4cccc5ccccc45)cc3nc2c1)c1cccc2ccccc12 | 42.3 |  | inactive | > 50 | 24.1 | 320 | 130 |  | 0.13 |  |  |  |
| CCC(=O)Nc1ccc2cc3ccc(NC(=O)CC)cc3nc2c1 | > 50 |  |  | > 50 | 2.4 | 2900 |  |  | 0.03 | 1.15 |  |  |
| O=C(Nc1ccc2cc3ccc(NC(=O)c4ccco4)cc3nc2c1)c1ccco1 | 2.5 | inactive | inactive | 34.1 | 19.3 | 16400 |  |  |  |  |  |  |
| CCCC(=O)Nc1ccc2cc3ccc(NC(=O)CCC)cc3nc2c1 | 38.9 |  |  | > 50 | 0.57 | 1340 |  | 100 | 0.007 | 1.01 | Active | Active |
| O=C(Nc1ccc2cc3ccc(NC(=O)c4ccc(Cl)c(Cl)c4)cc3nc2c1)c1ccc(Cl)c(Cl)c1 | > 50 | inactive | inactive | > 50 | > 50 | > 50000 |  |  |  |  |  |  |
| O=C(Nc1ccc2cc3ccc(NC(=O)c4ccc(F)cc4)cc3nc2c1)c1ccc(F)cc1 | > 50 |  | inactive | > 50 | > 50 | > 50000 |  |  | 1.81 |  |  |  |
| CC(C)(C)C(=O)Nc1ccc2cc3ccc(NC(=O)C(C)(C)C)cc3nc2c1 | 0.11 | inactive | inactive | 3.28 | 4.69 | 100 |  |  |  |  |  |  |
| O=C(Nc1ccc2cc3ccc(NC(=O)c4ccc([N+](=O)[O-])cc4)cc3nc2c1)c1ccc([N+](=O)[O-])cc1 | 40.2 | inactive | inactive | > 50 | > 50 | > 50000 |  |  |  |  |  |  |
| COC(=O)Nc1ccc2cc3ccc(NC(=O)OC)cc3nc2c1 | 15.8 |  |  | > 50 | 8.1 | 3800 |  |  | 0.21 | 0.47 |  |  |
| O=C(Nc1ccc2cc3ccc(NC(=O)c4ccc(Cl)cc4)cc3nc2c1)c1ccc(Cl)cc1 | > 50 |  |  | > 50 | 5.4 | 940 |  |  | 0.12 | 2.38 |  |  |
| Cc1ccc(C(=O)Nc2ccc3cc4ccc(NC(=O)c5ccc(C)cc5)cc4nc3c2)cc1 | 43.1 |  |  | > 50 | 4.04 | 1340 |  |  | 0.02 | 2.11 |  |  |
